In ChEMBL document CHEMBL3244187, “Structure--activity relationships in cephalosporins prepared from penicillins. 2. Analogues of cephalexin substituted in the 3-methyl group” (J Med Chem, 1977):
Values after ≈ are worked out from the molar mass of the structure shown. Active and inactive are the calls of the source. No cut-off for these calls is given here.

Columns and labels:
[1] = Drug level in mouse blood at 50 mg/kg, iv after 4 hrs by microbiological assay; type: ADME, organism-based; set-up: dose 50 mg/kg, route intravenous; details: read-out: Drug uptake
How it was run: (§1)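 Mice given a single 50 mg/kg dose by the route in the line. Groups of five killed at each time point and blood taken from the cut axilla, heparinized and stored at 4 °C. Blood assayed the same day by large-plate microbiological assay with Sarcina lutea NCTC 8340, overnight at 30 °C. Standards made in mouse blood, with pH 7.2 phosphate-buffered saline as diluent.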

[2] = Drug level in mouse blood at 50 mg/kg, iv after 1 hr by microbiological assay; type: ADME, organism-based; set-up: dose 50 mg/kg, route intravenous; details: read-out: Drug uptake; how it was run: as §1
[3] = Drug level in mouse blood at 50 mg/kg, iv after 30 mins by microbiological assay; type: ADME, organism-based; set-up: dose 50 mg/kg, route intravenous; details: read-out: Drug uptake; how it was run: as §1
[4] = Drug level in mouse blood at 50 mg/kg, po after 30 mins by microbiological assay; type: ADME, organism-based; set-up: dose 50 mg/kg, route oral; details: read-out: Drug uptake; how it was run: as §1
[5] = test system: Staphylococcus aureus; assay: Antibacterial activity against beta-lactamase producing benzylpenicillin-resistant Staphylococcus aureus Russell after 18 hrs by serial dilution method; type: functional
How it was run: (§2)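 MICs by serial dilution on nutrient agar. Inoculum 0.001 mL of undiluted overnight broth culture. Plates incubated 18 h at 37 °C before reading. The S. aureus Russell strain produces β-lactamase and resists benzylpenicillin.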

[6] = Drug level in mouse blood at 50 mg/kg, sc after 4 hrs by microbiological assay; type: ADME, organism-based; set-up: dose 50 mg/kg, route subcutaneous; details: read-out: Drug uptake; how it was run: as §1
[7] = Drug level in mouse blood at 50 mg/kg, sc after 10 mins by microbiological assay; type: ADME, organism-based; set-up: dose 50 mg/kg, route subcutaneous; details: read-out: Drug uptake; how it was run: as §1
[8] = test system: Escherichia coli; assay: Antibacterial activity against Escherichia coli after 18 hrs by serial dilution method; type: functional
How it was run: (§3)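 MICs by serial dilution on nutrient agar. Inoculum 0.001 mL of undiluted overnight broth culture. Plates incubated at 37 °C for 18 h before reading.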

[9] = Drug level in mouse blood at 50 mg/kg, po after 10 mins by microbiological assay; type: ADME, organism-based; set-up: dose 50 mg/kg, route oral; details: read-out: Drug uptake; how it was run: as §1
[10] = Drug level in mouse blood at 50 mg/kg, iv after 2 hrs by microbiological assay; type: ADME, organism-based; set-up: dose 50 mg/kg, route intravenous; details: read-out: Drug uptake; how it was run: as §1
[11] = Drug level in mouse blood at 50 mg/kg, iv after 20 mins by microbiological assay; type: ADME, organism-based; set-up: dose 50 mg/kg, route intravenous; details: read-out: Drug uptake; how it was run: as §1
[12] = test system: Salmonella typhi; assay: Antibacterial activity against Salmonella typhi after 18 hrs by serial dilution method; type: functional, Salmonella enterica subsp. enterica serovar Typhi; details: Salmonella enterica; how it was run: as §2
[13] = Drug level in mouse blood at 50 mg/kg, po after 20 mins by microbiological assay; type: ADME, organism-based; set-up: dose 50 mg/kg, route oral; details: read-out: Drug uptake; how it was run: as §1
[14] = Drug level in mouse blood at 50 mg/kg, sc after 20 mins by microbiological assay; type: ADME, organism-based; set-up: dose 50 mg/kg, route subcutaneous; details: read-out: Drug uptake; how it was run: as §1
[15] = test system: Shigella sonnei; assay: Antibacterial activity against Shigella sonnei after 18 hrs by serial dilution method; type: functional; how it was run: as §3
[16] = Drug level in mouse blood at 50 mg/kg, sc after 30 mins by microbiological assay; type: ADME, organism-based; set-up: dose 50 mg/kg, route subcutaneous; details: read-out: Drug uptake; how it was run: as §1
[17] = Drug level in mouse blood at 50 mg/kg, iv after 10 mins by microbiological assay; type: ADME, organism-based; set-up: dose 50 mg/kg, route intravenous; details: read-out: Drug uptake; how it was run: as §1
[18] = Drug level in mouse blood at 50 mg/kg, po after 1 hr by microbiological assay; type: ADME, organism-based; set-up: dose 50 mg/kg, route oral; details: read-out: Drug uptake; how it was run: as §1
[19] = test system: Staphylococcus aureus; assay: Antibacterial activity against Staphylococcus aureus Oxford after 18 hrs by serial dilution method; type: functional; how it was run: as §3
[20] = Drug level in mouse blood at 50 mg/kg, sc after 2 hrs by microbiological assay; type: ADME, organism-based; set-up: dose 50 mg/kg, route subcutaneous; details: read-out: Drug uptake; how it was run: as §1
[21] = Drug level in mouse blood at 50 mg/kg, po after 4 hrs by microbiological assay; type: ADME, organism-based; set-up: dose 50 mg/kg, route oral; details: read-out: Drug uptake; how it was run: as §1
[22] = Drug level in mouse blood at 50 mg/kg, sc after 1 hr by microbiological assay; type: ADME, organism-based; set-up: dose 50 mg/kg, route subcutaneous; details: read-out: Drug uptake; how it was run: as §1
[23] = test system: Klebsiella aerogenes; assay: Antibacterial activity against Klebsiella aerogenes after 18 hrs by serial dilution method; type: functional; how it was run: as §3
[24] = Drug level in mouse blood at 50 mg/kg, po after 2 hrs by microbiological assay; type: ADME, organism-based; set-up: dose 50 mg/kg, route oral; details: read-out: Drug uptake; how it was run: as §1
[25] = test system: Proteus mirabilis; assay: Antibacterial activity against Proteus mirabilis after 18 hrs by serial dilution method; type: functional; how it was run: as §3
[26] = test system: Morganella morganii; assay: Antibacterial activity against cephalosporin-resistant Proteus morganii after 18 hrs by serial dilution method; type: functional, organism-based; how it was run: as §2
[27] = test system: Enterobacter cloacae; assay: Antibacterial activity against cephalosporin-resistant Enterobacter cloacae after 18 hrs by serial dilution method; type: functional, organism-based; how it was run: as §2
[28] = test system: Pseudomonas aeruginosa; assay: Antibacterial activity against cephalosporin-resistant Pseudomonas aeruginosa after 18 hrs by serial dilution method; type: functional, organism-based; how it was run: as §2

SMILES: CC(=O)OCC1=C(C(=O)O)N2C(=O)[C@@H](NC(=O)[C@H](N)c3ccccc3)[C@H]2SC1 [CEPHALOGLYCIN]
- concentration at 4 h [1]: < 100 ng/mL
- concentration at 1 h [2]: 1500 ng/mL
- concentration at 0.5 h [3]: 11000 ng/mL
- concentration at 0.5 h [4]: 2000 ng/mL
- MIC [5]: 2.5 µg/mL (≈ 6.17 µM)
- concentration at 4 h [6]: < 100 ng/mL
- concentration at 10 min [7]: 37100 ng/mL
- MIC [8]: 5 µg/mL (≈ 12.3 µM)
- concentration at 10 min [9]: 1700 ng/mL
- concentration at 2 h [10]: < 100 ng/mL
- concentration at 20 min [11]: 40200 ng/mL
- MIC [12]: 1.25 µg/mL (≈ 3.08 µM)
- concentration at 20 min [13]: 2600 ng/mL
- concentration at 20 min [14]: 30200 ng/mL
- MIC [15]: 2.5 µg/mL (≈ 6.17 µM)
- concentration at 0.5 h [16]: 21700 ng/mL
- concentration at 10 min [17]: 62400 ng/mL
- concentration at 1 h [18]: 600 ng/mL
- MIC [19]: 1.25 µg/mL (≈ 3.08 µM)
- concentration at 2 h [20]: 200 ng/mL
- concentration at 4 h [21]: 70 ng/mL
- concentration at 1 h [22]: 3100 ng/mL
- MIC [23]: 5 µg/mL (≈ 12.3 µM)
- concentration at 2 h [24]: 700 ng/mL
- MIC [25]: 5 µg/mL (≈ 12.3 µM)

SMILES: N[C@@H](C(=O)N[C@@H]1C(=O)N2C(C(=O)O)=C(Cc3ccccc3)CS[C@H]12)c1ccccc1
- concentration at 0.5 h [4]: 210 ng/mL
- MIC [5]: 2.5 µg/mL (≈ 5.9 µM)
- MIC [8]: 25 µg/mL (≈ 59 µM)
- concentration at 10 min [9]: 110 ng/mL
- MIC [12]: 25 µg/mL (≈ 59 µM)
- concentration at 20 min [13]: 180 ng/mL
- MIC [15]: 25 µg/mL (≈ 59 µM)
- concentration at 1 h [18]: 190 ng/mL
- MIC [19]: 0.1 µg/mL (≈ 0.236 µM)
- concentration at 4 h [21]: 150 ng/mL
- MIC [23]: 25 µg/mL (≈ 59 µM)
- concentration at 2 h [24]: 340 ng/mL
- MIC [25]: 50 µg/mL (≈ 118 µM)

SMILES: Cn1cccc1CC1=C(C(=O)O)N2C(=O)[C@@H](NC(=O)[C@H](N)c3ccccc3)[C@H]2SC1
- MIC [5]: 50 µg/mL (≈ 117 µM)
- MIC [8]: 500 µg/mL (≈ 1170 µM)
- MIC [12]: 50 µg/mL (≈ 117 µM)
- MIC [15]: 500 µg/mL (≈ 1170 µM)
- MIC [19]: 1.25 µg/mL (≈ 2.93 µM)
- MIC [23]: 500 µg/mL (≈ 1170 µM)
- MIC [25]: 500 µg/mL (≈ 1170 µM)

SMILES: N[C@@H](C(=O)N[C@@H]1C(=O)N2C(C(=O)O)=C(Cc3ccccc3C(F)(F)F)CS[C@H]12)c1ccccc1
- MIC [5]: 5 µg/mL (≈ 10.2 µM)
- MIC [8]: > 100 µg/mL
- MIC [12]: > 100 µg/mL
- MIC [15]: > 100 µg/mL
- MIC [19]: 0.5 µg/mL (≈ 1.02 µM)
- MIC [23]: > 100 µg/mL
- MIC [25]: > 100 µg/mL

SMILES: N[C@@H](C(=O)N[C@@H]1C(=O)N2C(C(=O)O)=C(Cc3ccccn3)CS[C@H]12)c1ccccc1
- MIC [5]: 12.5 µg/mL (≈ 29.4 µM)
- MIC [8]: 50 µg/mL (≈ 118 µM)
- MIC [12]: 12.5 µg/mL (≈ 29.4 µM)
- MIC [15]: 25 µg/mL (≈ 58.9 µM)
- MIC [19]: 1.25 µg/mL (≈ 2.94 µM)
- MIC [23]: > 500 µg/mL
- MIC [25]: 50 µg/mL (≈ 118 µM)

SMILES: N[C@@H](C(=O)N[C@@H]1C(=O)N2C(C(=O)O)=C(Cc3ccccc3C(=O)O)CS[C@H]12)c1ccccc1
- concentration at 4 h [1]: 18100 ng/mL
- concentration at 1 h [2]: 64400 ng/mL
- concentration at 0.5 h [3]: 75400 ng/mL
- concentration at 0.5 h [4]: 2400 ng/mL
- MIC [5]: 12.5 µg/mL (≈ 26.7 µM)
- concentration at 4 h [6]: 31200 ng/mL
- concentration at 10 min [7]: 63200 ng/mL
- concentration at 10 min [9]: 1100 ng/mL
- concentration at 2 h [10]: 29100 ng/mL
- concentration at 20 min [11]: 83600 ng/mL
- MIC [12]: 50 µg/mL (≈ 107 µM)
- concentration at 20 min [13]: 1400 ng/mL
- concentration at 20 min [14]: 66000 ng/mL
- MIC [15]: 12.5 µg/mL (≈ 26.7 µM)
- concentration at 0.5 h [16]: 58000 ng/mL
- concentration at 10 min [17]: 102000 ng/mL
- concentration at 1 h [18]: 3200 ng/mL
- concentration at 2 h [20]: 40600 ng/mL
- concentration at 4 h [21]: 3200 ng/mL
- concentration at 1 h [22]: 49200 ng/mL
- concentration at 2 h [24]: 2800 ng/mL

SMILES: N[C@@H](C(=O)N[C@@H]1C(=O)N2C(C(=O)O)=C(Cc3cccnc3)CS[C@H]12)c1ccccc1
- concentration at 0.5 h [4]: 1250 ng/mL
- MIC [5]: 2.5 µg/mL (≈ 5.89 µM)
- MIC [8]: 2.5 µg/mL (≈ 5.89 µM)
- concentration at 10 min [9]: 2850 ng/mL
- Activity [26]: inactive
- Activity [27]: inactive
- MIC [12]: 1.25 µg/mL (≈ 2.94 µM)
- concentration at 20 min [13]: 1440 ng/mL
- MIC [15]: 2.5 µg/mL (≈ 5.89 µM)
- concentration at 1 h [18]: 620 ng/mL
- MIC [19]: 0.25 µg/mL (≈ 0.589 µM)
- concentration at 4 h [21]: 100 ng/mL
- MIC [23]: 2.5 µg/mL (≈ 5.89 µM)
- concentration at 2 h [24]: 650 ng/mL
- Activity [28]: inactive
- MIC [25]: 5 µg/mL (≈ 11.8 µM)
